Series [1] deals with RAW264.7. Put plainly: Cytotoxicity against mouse RAW264.7 cells at 100 uM after 8 hrs by MTT assay. The series is classed as cell-based. The following applies: raw264.7, 8 h.
Series [2] concerns the target T1, Nuclear factor erythroid 2-related factor 2 (Mus musculus) (UniProt Q60795).
T1 sequence (whole entry): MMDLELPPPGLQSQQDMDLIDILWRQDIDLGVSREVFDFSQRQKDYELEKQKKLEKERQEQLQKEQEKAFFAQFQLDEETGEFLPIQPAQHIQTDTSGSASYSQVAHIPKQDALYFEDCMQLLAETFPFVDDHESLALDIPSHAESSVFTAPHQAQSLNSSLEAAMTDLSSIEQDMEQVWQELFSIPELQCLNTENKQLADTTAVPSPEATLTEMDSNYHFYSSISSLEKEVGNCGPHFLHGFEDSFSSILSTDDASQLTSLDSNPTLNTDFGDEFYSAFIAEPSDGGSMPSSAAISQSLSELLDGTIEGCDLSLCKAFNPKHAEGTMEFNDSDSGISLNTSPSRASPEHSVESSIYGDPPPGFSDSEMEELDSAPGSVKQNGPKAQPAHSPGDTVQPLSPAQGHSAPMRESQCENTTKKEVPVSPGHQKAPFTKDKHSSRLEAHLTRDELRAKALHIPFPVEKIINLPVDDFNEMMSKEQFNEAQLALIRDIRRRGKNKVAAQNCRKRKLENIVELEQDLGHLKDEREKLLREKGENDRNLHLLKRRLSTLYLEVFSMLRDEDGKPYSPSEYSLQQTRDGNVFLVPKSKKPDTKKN
The experiment in a line: Induction of Nrf2-mediated NQO1 mRNA expression in mouse RAW264.7 cells at 100 uM after 2 to 4 hrs by quantitative RT-PCR analysis relative to control. The series is classed as cell-based.

For series [3], the system named is RAW264.7. The experiment in a line: Antioxidant activity in LPS-stimulated mouse RAW264.7 cells assessed as induction of HO-1 mRNA expression at 100 uM after 4 hrs by RT-PCR analysis. It counts as functional, cell-based.
In series [4] the target is T1, Nuclear factor erythroid 2-related factor 2 (Mus musculus). The experiment in a line: Induction of Nrf2-mediated CAT mRNA expression in mouse RAW264.7 cells at 100 uM after 4 to 20 hrs by quantitative RT-PCR analysis relative to control. The series is classed as cell-based.
Series [5] shares this target. Put plainly: Induction of Nrf2-mediated HO1 mRNA expression in mouse RAW264.7 cells at 100 uM after 24 hrs by quantitative RT-PCR analysis relative to control. The series is classed as cell-based.
For series [6] the target is unchanged. The experiment in a line: Induction of Nrf2-mediated NQO1 mRNA expression in mouse RAW264.7 cells at 100 uM after 24 hrs by quantitative RT-PCR analysis relative to control. It counts as cell-based. The essentials: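 RAW 264.7 cells (DMEM, 10% FBS, 37°C, 5% CO2) exposed to 100 μM compound for a series of time points without stated LPS activation. Total RNA isolated, converted to cDNA, and NQO1 quantified by TaqMan real-time RT-PCR using mouse-specific assays. Fold change versus control derived by the ΔΔCt relative quantification method (40 cycles, 95/60 °C).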

Series [7] has the same target. The experiment in a line: Induction of Nrf2-mediated HO1 mRNA expression in mouse RAW264.7 cells at 100 uM after 2 to 4 hrs by quantitative RT-PCR analysis relative to control. The series is classed as cell-based.
Series [8] concerns RAW264.7. The experiment in a line: Antiinflammatory activity in mouse RAW264.7 cells assessed as inhibition of LPS-induced nitric oxide production at 50 to 100 uM after 24 hrs by Griess method. It counts as functional. The arrangement: scale not given: the % may be the effect or the level left.
For series [9], the target named is T1, Nuclear factor erythroid 2-related factor 2 (Mus musculus). Put plainly: Induction of Nrf2 in mouse RAW264.7 cells assessed as […] in CAT mRNA expression at 100 uM after 24 hrs by quantitative RT-PCR analysis relative to control. The series is classed as cell-based.

The source made the active and inactive calls. The rule behind the calls is not given here.

For `C=C(C)[C@@H]1CC[C@]2(C(=O)O)CC[C@]3(C)[C@H](CC[C@@H]4[C@@]5(C)CC[C@H](O)C(C)(C)[C@@H]5CC[C@]43C)[C@@H]12` [BETULINIC ACID], the Activity entry in the series with RAW264.7 [1] is “Toxic”.

As for `C[C@H]1[C@H](C)CC[C@]2(C(=O)O)CC[C@]3(C)C(=CC[C@@H]4[C@@]5(C)CC[C@H](O)C(C)(C)[C@@H]5CC[C@]43C)[C@H]12` [URSOLIC ACID], the Activity entry with RAW264.7 [1] is “Toxic”.

`CC1(C)CC[C@]2(C(=O)O)CC[C@]3(C)C(=CC[C@@H]4[C@@]5(C)CC[C@H](O)C(C)(C)[C@@H]5CC[C@]43C)[C@@H]2C1` [OLEANOLIC_ACID]: the outcome (in [2]; in the series with RAW264.7 [3]; in [4]; in series [7]) was Active. In addition, the Activity result in the series with RAW264.7 [1] is “Non-toxic”; in the series with RAW264.7 [8] it was 85%. Besides, the result in series [5], in series [6] and in [9] was inactive.

For `CC1(C)[C@@H](O)CC[C@]2(C)[C@H]3C(=O)C=C4[C@@H]5C[C@@](C)(C(=O)O)CC[C@]5(C)CC[C@@]4(C)[C@]3(C)CC[C@@H]12` [ENOXOLONE], in the series with RAW264.7 [1], the Activity result is on record as “Toxic”.

The record behind these values is ChEMBL document CHEMBL2034960, “Bryonolic acid transcriptional control of anti-inflammatory and antioxidant genes in macrophages in vitro and in vivo” (J Nat Prod, 2012).
